ChEMBL document CHEMBL1123648, “Synthesis, chemical reactivity, and antileukemic activity of 5-substituted 6,7-bis(hydroxymethyl)pyrrolo[1,2-c]thiazole biscarbamates and the corresponding sulfoxides and sulfones” (1987)

Experiments:
[1] = Toxicity day survivors expressed as number of animals that survived to day five/ number of test animals under control group B at a dose of 50 mg/kg; 6 survived out of 6; assay type: functional, Mus musculus
[2] = Percent increase in life span of test animals compared to untreated tumor-bearing control group B animals at a dose of 50 mg/kg; assay type: functional; conditions: Mus musculus
[3] = Percent increase in life span of test animals compared to untreated tumor-bearing control group B animals at a dose of 25 mg/kg; assay type: functional; conditions: Mus musculus
P388 [4] = experiment: Log cell population relative to cell population at the beginning of treatment compared to control group B at a dose of 25 mg/kg; assay type: functional, Mus musculus
P388 [5] = experiment: Log cell population relative to cell population at the beginning of treatment compared to control group B at a dose of 100 mg/kg; assay type: functional, Mus musculus
[6] = Toxicity day survivors expressed as number of animals that survived to day five/ number of test animals under control group B at a dose of 100 mg/kg; 6 survived out of 6; assay type: functional, Mus musculus
P388 [7] = experiment: Log cell population relative to cell population at the beginning of treatment compared to control group B at a dose of 50 mg/kg; assay type: functional, Mus musculus
P388 [8] = experiment: Log cell population relative to cell population at the beginning of treatment compared to control group B at a dose of 12.5 mg/kg; assay type: functional, Mus musculus
[9] = Toxicity day survivors expressed as number of animals that survived to day five/ number of test animals under control group B at a dose of 25 mg/kg; 6 survived out of 6; assay type: functional, Mus musculus
[10] = Percent increase in life span of test animals compared to untreated tumor-bearing control group B animals at a dose of 100 mg/kg; assay type: functional; conditions: Mus musculus
[11] = Antileukemic activity against Murine P388 lymphocytic leukemia, body weight difference of the test animals compared to control group B animals at a dose of 25 mg/kg; assay type: functional, Mus musculus; parameters: unit not given here
Summary of the method: (§1)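 CD2F1 mice implanted intraperitoneally with ascitic fluid carrying ca. 1×10^6 P388 cells, under the NCI protocol. Dosing was intraperitoneal, starting 24 h after inoculation, then every 24 h for five doses in total. The body weight difference of treated mice is taken against untreated controls. Toxicity day survivors are the mice alive at day five out of those tested.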

[12] = Antileukemic activity against Murine P388 lymphocytic leukemia, body weight difference of the test animals compared to control group B animals at a dose of 12.5 mg/kg; assay type: functional, Mus musculus; parameters: unit not given here; summary of the method: as §1
[13] = Toxicity day survivors expressed as number of animals that survived to day five/ number of test animals under control group B at a dose of 12.5 mg/kg; 6 survived out of 6; assay type: functional, Mus musculus
[14] = Percent increase in life span of test animals compared to untreated tumor-bearing control group B animals at a dose of 12.5 mg/kg; assay type: functional; conditions: Mus musculus
[15] = Antileukemic activity against Murine P388 lymphocytic leukemia, body weight difference of the test animals compared to control group B animals at a dose of 50 mg/kg; assay type: functional, Mus musculus; parameters: unit not given here; summary of the method: as §1
[16] = Antileukemic activity against Murine P388 lymphocytic leukemia, body weight difference of the test animals compared to control group B animals at a dose of 100 mg/kg; assay type: functional, Mus musculus; parameters: unit not given here; summary of the method: as §1
[17] = Percent increase in life span of test animals compared to untreated tumor-bearing control group C animals at a dose of 100 mg/kg; assay type: functional; conditions: Mus musculus
P388 [18] = experiment: Log cell population relative to cell population at the beginning of treatment compared to control group A at a dose of 50 mg/kg; assay type: functional, Mus musculus
[19] = Antileukemic activity against Murine P388 lymphocytic leukemia, body weight difference of the test animals compared to control group C animals at a dose of 200 mg/kg; assay type: functional, Mus musculus; summary of the method: as §1
[20] = Antileukemic activity against Murine P388 lymphocytic leukemia, body weight difference of the test animals compared to control group C animals at a dose of 25 mg/kg; assay type: functional, Mus musculus; summary of the method: as §1
[21] = Percent increase in life span of test animals compared to untreated tumor-bearing control group C animals at a dose of 200 mg/kg; assay type: functional; conditions: Mus musculus
[22] = Toxicity day survivors expressed as number of animals that survived to day five/ number of test animals under control group C at a dose of 100 mg/kg; 6 survived out of 6; assay type: functional, Mus musculus
[23] = Toxicity day survivors expressed as number of animals that survived to day five/ number of test animals under control group C at a dose of 50 mg/kg; 6 survived out of 6; assay type: functional, Mus musculus
P388 [24] = experiment: Log cell population relative to cell population at the beginning of treatment compared to control group C at a dose of 100 mg/kg; assay type: functional, Mus musculus
P388 [25] = experiment: Log cell population relative to cell population at the beginning of treatment compared to control group C at a dose of 25 mg/kg; assay type: functional, Mus musculus
[26] = Antileukemic activity against Murine P388 lymphocytic leukemia, body weight difference of the test animals compared to control group C animals at a dose of 50 mg/kg; assay type: functional, Mus musculus; parameters: unit not given here; summary of the method: as §1
[27] = Toxicity day survivors expressed as number of animals that survived to day five/ number of test animals under control group C at a dose of 25 mg/kg; 6 survived out of 6; assay type: functional, Mus musculus
[28] = Toxicity day survivors expressed as number of animals that survived to day five/ number of test animals under control group C at a dose of 200 mg/kg; 6 survived out of 6; assay type: functional, Mus musculus
[29] = Percent increase in life span of test animals compared to untreated tumor-bearing control group C animals at a dose of 50 mg/kg; assay type: functional; conditions: Mus musculus
[30] = Percent increase in life span of test animals compared to untreated tumor-bearing control group C animals at a dose of 25 mg/kg; assay type: functional; conditions: Mus musculus
P388 [31] = experiment: Log cell population relative to cell population at the beginning of treatment compared to control group C at a dose of 200 mg/kg; assay type: functional, Mus musculus
[32] = Antileukemic activity against Murine P388 lymphocytic leukemia, body weight difference of the test animals compared to control group C animals at a dose of 100 mg/kg; assay type: functional, Mus musculus; parameters: unit not given here; summary of the method: as §1

Structure (SMILES): Cc1c(COC(=O)NC(C)C)c(COC(=O)NC(C)C)c2n1CS(=O)(=O)C2
- TDS [1]: 6
- ILS at 50 mg/kg [2]: 84%
- ILS at 25 mg/kg [3]: 59%
- KE (P388 [4]): 2.39
- KE (P388 [5]): >6.77
- TDS [6]: 6
- KE (P388 [7]): 4.71
- KE (P388 [8]): 0.85
- TDS [9]: 6
- ILS at 100 mg/kg [10]: 118%
- BWD [11]: -1.8
- BWD [12]: -1.1
- TDS [13]: 6
- ILS at 12.5 mg/kg [14]: 42%
- BWD [15]: -1.8
- BWD [16]: -4

Structure (SMILES): CNC(=O)OCc1c(COC(=O)NC)c2n(c1C)C[S+]([O-])C2 (configuration not stated)
- ILS at 100 mg/kg [17]: 22%
- KE (P388 [18]): -0.09
- BWD [19]: 0.4
- BWD [20]: 0
- ILS at 200 mg/kg [21]: 15%
- TDS [22]: 6
- TDS [23]: 6
- KE (P388 [24]): -0.05
- KE (P388 [25]): -0.09
- BWD [26]: 1.1
- TDS [27]: 6
- TDS [28]: 6
- ILS at 50 mg/kg [29]: 13%
- ILS at 25 mg/kg [30]: 13%
- KE (P388 [31]): -0.08
- BWD [32]: 0.8
